Measurements as given in article PMC3328401 (Journal of Medicinal Chemistry, 2012).

How the values were obtained:
[1] = Chemical hydrolysis of cycloSal phosphate triesters in phosphate buffer; assay type: physicochemical; details: phosphate buffer 50 mM, pH 7.3, 37°C, ~15% acetonitrile
OVCAR-3 cells = test: Subcellular distribution of 125I-labeled reagents; assay type: cell-based, human; details: for ^125I in cytoplasm, 24 hours / ^125I in nucleus, 24 hours: 1 h incubation then 24 h in fresh nonradioactive medium; for ^125I in cytoplasm, 1 hour / ^125I in nucleus, 1 hour: 1 h incubation, 55.5 kBq/mL
Procedure, shortened: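 OVCAR-3 cells were kept in RPMI-1640 with insulin, 2 mM L-glutamine and 20% FBS and expanded as intraperitoneal xenografts in athymic nude mice. Cells in six T150 flasks attached overnight, then were exposed 1 h to ¹²⁵I compound (55.5 kBq/mL). Three flasks were processed immediately and three after 24 h in fresh medium. Cells were trypsinized, counted, fractionated into nuclear/cytoplasmic compartments and gamma-counted.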

| SMILES | k (rate of hydrolysis) [1] [min⁻¹] | ^125I in cytoplasm, 24 hours (OVCAR-3 cells) | ^125I in nucleus, 24 hours (OVCAR-3 cells) | ^125I in cytoplasm, 1 hour (OVCAR-3 cells) | ^125I in nucleus, 1 hour (OVCAR-3 cells) | other results |
| --- | --- | --- | --- | --- | --- | --- |
| O=c1[nH]c(=O)n([C@H]2C[C@H](OP3(=O)OCc4ccccc4O3)[C@@H](CO)O2)cc1I (stereo partly drawn) [12-fast, 5-Iodo-3′-O-cycloSaligenyl-2′-deoxyuridine Monophosphate] | 0.00205 | – | – | – | – | – |
| O=c1[nH]c(=O)n([C@H]2C[C@H](OP3(=O)OCc4ccccc4O3)[C@@H](CO)O2)cc1[125I] (stereo partly drawn) [12b, 5-[^125I]-Iodo-3′-O-cycloSaligenyl-2′-deoxyuridine Monophosphate] | – | 2.7 (0.3) cpm/10^3 cells (std dev) | 30.2 (5.3) cpm/10^3 cells (std dev) | 7.2 (0.7) cpm/10^3 cells (std dev) | 2.1 (0.2) cpm/10^3 cells (std dev) | – |
| Cc1cccc2c1OP(=O)(O[C@H]1C[C@H](n3cc(I)c(=O)[nH]c3=O)O[C@@H]1CO)OC2 (stereo partly drawn) [13-fast, 5 - Iodo-3′-O-cyclo(3-methylSaligenyl)-2′-deoxyuridine Monophosphate] | 0.000946 | – | – | – | – | – |
| O=c1[nH]c(=O)n([C@H]2C[C@H](O)[C@@H](COP3(=O)OCc4ccccc4O3)O2)cc1[125I] (stereo partly drawn) [6b, 5-[^125I]-Iodo-5′-O-cycloSaligenyl-2′-deoxyuridine Monophosphate] | – | 7.3 (1.0) cpm/10^3 cells (std dev) | 39.4 (5.8) cpm/10^3 cells (std dev) | 20.2 (3.2) cpm/10^3 cells (std dev) | 5.7 (1.6) cpm/10^3 cells (std dev) | – |
| CC(C)(C)c1cc(C(C)(C)C)c2c(c1F)COP(=O)(OC[C@H]1O[C@@H](n3cc([125I])c(=O)[nH]c3=O)C[C@@H]1O)O2 (stereo partly drawn) [8b, 5-[^125I]-Iodo-5′-O-[cyclo-3,5-di-(tert-butyl)-6-fluoroSaligenyl]-2′-deoxyuridine Monophosphate] | – | 3.2 (0.01) cpm/10^3 cells (std dev) | 92.2 (5.0) cpm/10^3 cells (std dev) | 88.3 (5.4) cpm/10^3 cells (std dev) | 7.9 (0.4) cpm/10^3 cells (std dev) | retained radioactivity, more than 6b (OVCAR-3 cells; OVCAR-3, 24 h): > 230%; retained radioactivity, more than 7b (OVCAR-3 cells; OVCAR-3, 24 h): ~ 360% |
| CC(C)(C)c1cc(C(C)(C)C)c2c(c1F)COP(=O)(O[C@H]1C[C@H](n3cc([125I])c(=O)[nH]c3=O)O[C@@H]1CO)O2 (stereo partly drawn) [14b, 5-[^125I]-Iodo-3′-O-(cyclo-3,5-di-(tert-butyl)-6-fluoroSaligenyl)-2′-deoxyuridine Monophosphate] | – | 2.7 (0.4) cpm/10^3 cells (std dev) | 66.7 (8.4) cpm/10^3 cells (std dev) | 62.5 (4.3) cpm/10^3 cells (std dev) | 4.3 (0.3) cpm/10^3 cells (std dev) | – |
| CC(C)(C)c1cc(C(C)(C)C)c2c(c1F)COP(=O)(OC[C@H]1O[C@@H](n3cc(I)c(=O)[nH]c3=O)C[C@@H]1O)O2 (stereo partly drawn) [8-slow, 5-Iodo-5′-O-[cyclo-3,5-di-(tert-butyl)-6-fluoroSaligenyl]-2′-deoxyuridine Monophosphate] | 0.000188 | – | – | – | – | – |
| Cc1cccc2c1OP(=O)(OC[C@H]1O[C@@H](n3cc([125I])c(=O)[nH]c3=O)C[C@@H]1O)OC2 (stereo partly drawn) [7b, 5-[^125I]-Iodo-5′-O-cyclo(3-methylSaligenyl)-2′-deoxyuridine Monophosphate] | – | 1.6 (0.5) cpm/10^3 cells (std dev) | 25.9 (7.1) cpm/10^3 cells (std dev) | 11.7 (1.7) cpm/10^3 cells (std dev) | 4.5 (1.0) cpm/10^3 cells (std dev) | – |
| CC(C)(C)c1cc(C(C)(C)C)c2c(c1F)COP(=O)(OC[C@H]1O[C@@H](n3cc(I)c(=O)[nH]c3=O)C[C@@H]1F)O2 (stereo partly drawn) [24-fast, 5-Iodo-5′-O-[cyclo-3,5-Di-(tert-butyl)-6-fluoroSaligenyl]-3′-fluoro-2′,3′-dideoxyuridine Monophosphate] | 0.000292 | – | – | – | – | – |
| CC(C)(C)c1cc(C(C)(C)C)c2c(c1F)COP(=O)(O[C@H]1C[C@H](n3cc(I)c(=O)[nH]c3=O)O[C@@H]1CO)O2 (stereo partly drawn) [14-fast, 5-Iodo-3′-O-[cyclo-3,5-di-(tert-butyl)-6-fluoroSaligenyl]-2′-deoxyuridine Monophosphate] | 0.000766 | – | – | – | – | – |
| CC(C)(C)c1cc(C(C)(C)C)c2c(c1F)COP(=O)(OC[C@H]1O[C@@H](n3cc(I)c(=O)[nH]c3=O)C[C@@H]1F)O2 (stereo partly drawn) [24-slow, 5-Iodo-5′-O-[cyclo-3,5-Di-(tert-butyl)-6-fluoroSaligenyl]-3′-fluoro-2′,3′-dideoxyuridine Monophosphate] | 0.000222 | – | – | – | – | – |
| O=c1[nH]c(=O)n([C@H]2C[C@H](OP3(=O)OCc4ccccc4O3)[C@@H](CO)O2)cc1I (stereo partly drawn) [12-slow, 5-Iodo-3′-O-cycloSaligenyl-2′-deoxyuridine Monophosphate] | 0.00164 | – | – | – | – | – |
| CC(C)(C)c1cc(C(C)(C)C)c2c(c1F)COP(=O)(OC[C@H]1O[C@@H](n3cc(I)c(=O)[nH]c3=O)C[C@@H]1O)O2 (stereo partly drawn) [8-fast, 5-Iodo-5′-O-[cyclo-3,5-di-(tert-butyl)-6-fluoroSaligenyl]-2′-deoxyuridine Monophosphate] | 0.000241 | – | – | – | – | – |
| Cc1cccc2c1OP(=O)(OC[C@H]1O[C@@H](n3cc([125I])c(=O)[nH]c3=O)C[C@@H]1OP1(=O)OCc3cccc(C)c3O1)OC2 (stereo partly drawn) [10b] | – | 13.4 (3.3) cpm/10^3 cells (std dev) | 24.5 (5.4) cpm/10^3 cells (std dev) | 97.1 (14.6) cpm/10^3 cells (std dev) | 6.0 (0.9) cpm/10^3 cells (std dev) | – |
| CC(C)(C)c1cc(C(C)(C)C)c2c(c1F)COP(=O)(O[C@H]1C[C@H](n3cc(I)c(=O)[nH]c3=O)O[C@@H]1CO)O2 (stereo partly drawn) [14-slow, 5-Iodo-3′-O-[cyclo-3,5-di-(tert-butyl)-6-fluoroSaligenyl]-2′-deoxyuridine Monophosphate] | 0.000667 | – | – | – | – | – |
| CC(C)(C)c1cc(C(C)(C)C)c2c(c1F)COP(=O)(OC[C@H]1O[C@@H](n3cc([125I])c(=O)[nH]c3=O)C[C@@H]1F)O2 (stereo partly drawn) [24b-fast, 5-[^125I]-Iodo-5′-O-[cyclo-3,5-Di-(tert-butyl)-6-fluoroSaligenyl]-3′-fluoro-2′,3′-dideoxyuridine] | 0.000301 | – | – | – | – | – |
| Cc1cccc2c1OP(=O)(O[C@H]1C[C@H](n3cc([125I])c(=O)[nH]c3=O)O[C@@H]1CO)OC2 (stereo partly drawn) [13b, 5-[^125I]-Iodo-3′-O-cyclo(3-methylSaligenyl)-2′-deoxyuridine Monophosphate] | – | 1.4 (0.3) cpm/10^3 cells (std dev) | 15.7 (2.2) cpm/10^3 cells (std dev) | 6.2 (0.6) cpm/10^3 cells (std dev) | 2.0 (0.2) cpm/10^3 cells (std dev) | – |
| Cc1cccc2c1OP(=O)(O[C@H]1C[C@H](n3cc(I)c(=O)[nH]c3=O)O[C@@H]1CO)OC2 (stereo partly drawn) [13-slow, 5 - Iodo-3′-O-cyclo(3-methylSaligenyl)-2′-deoxyuridine Monophosphate] | 0.000813 | – | – | – | – | – |
| O=c1[nH]c(=O)n([C@H]2C[C@H](OP3(=O)OCc4ccccc4O3)[C@@H](COP3(=O)OCc4ccccc4O3)O2)cc1[125I] (stereo partly drawn) [9b] | – | 37.3 (10.0) cpm/10^3 cells (std dev) | 18.1 (3.9) cpm/10^3 cells (std dev) | 97.6 (10.0) cpm/10^3 cells (std dev) | 6.4 (0.5) cpm/10^3 cells (std dev) | – |
